OX1R antag-1 = blocks the human orexin 1 receptor. O43613. CHO/OX1R cells, Fluo-8 calcium fluorescence, orexin A. inhibition, % at 5 µM. 0.43% of 330,000 active;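 active = inhibition above its plate's threshold, mean inhibition of all tested compounds on the plate plus 3 SD, cut at about 37% in these data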;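 note: 0% = orexin A challenge wells and 100% = SB-334867-A antagonist wells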
OXTR potentiator = potentiators of human oxytocin receptor; P30559; CHO-OTR cells, Fluo-8 calcium fluorescence, potentiator mode; 0% = oxytocin EC15, 100% = EC100; activation, % at 3 µM; 0.061% of 320,000 active; AID 2445;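 active = activation above that plate's cutoff, the mean activation of tested compounds plus 3 SD, cut at about 6.6% in these data, passing the limit was not always enough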;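 note: 100% uses oxytocin at 75 nM as the full agonist control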
Target sequence (P30559 whole entry, looked up): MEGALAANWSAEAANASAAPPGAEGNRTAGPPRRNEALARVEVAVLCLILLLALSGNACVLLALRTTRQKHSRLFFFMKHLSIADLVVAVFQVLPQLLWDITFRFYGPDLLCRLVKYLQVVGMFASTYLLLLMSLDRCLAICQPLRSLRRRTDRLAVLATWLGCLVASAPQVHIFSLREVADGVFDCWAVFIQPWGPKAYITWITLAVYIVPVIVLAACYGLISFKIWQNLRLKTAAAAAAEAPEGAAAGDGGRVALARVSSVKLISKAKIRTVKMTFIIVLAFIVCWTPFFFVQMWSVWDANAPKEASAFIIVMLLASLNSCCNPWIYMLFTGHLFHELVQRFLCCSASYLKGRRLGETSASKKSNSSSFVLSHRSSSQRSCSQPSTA
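Assay system: CHO cell line stably expressing human OTR | Also added: Oxytocin at about EC15, sub-maximal agonist stimulus | Times: Compound 6 min at room temperature before oxytocin, 100 s read | Measured by: Fluo-8 intracellular calcium fluorescence, ex 470-495, em 515-575 nm | Controls: EC15 oxytocin alone as 0%, 75 nM oxytocin as 100%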
CHO parental Ca = signal in parental CHO cells, OX1R antagonist counter-screen. parental CHO-K1, ATP-induced calcium, Fluo-8 fluorescence. inhibition, % at 5.6 µM. 0.63% of 330,000 active. AID 463079;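 active = inhibition above that plate's mean sample inhibition plus 3 SD, cut at about 26% in these data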;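 note: 0% = ATP-challenged DMSO wells and 100% = DMSO wells without ATP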
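Material: parental CHO cells / Compound: single nominal dose of 5.6 µM per compound / Signal: Fluo-8 fluorescence / Replicates: singlicate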
V1R ag counter = counter-screen for oxytocin receptor agonists: human V1a receptor agonists | CHO-V1R cells, Fluo-8 calcium fluorescence, agonist mode; 0% DMSO, 100% 3 nM vasopressin | activation, % at 3 µM | AID 2797 | 0.25% of 320,000 active;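 active = activation above the mean activation of all tested compounds plus 3 SD, per screening run, cut at about 20% in these data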;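 note: signal is peak over basal fluorescence ratio across a 100 second FLIPR read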
OXTR agonist = human OXTR agonism | P30559 | CHO-OTR cells, Fluo-8 calcium fluorescence; normalized: DMSO 0%, oxytocin 100% | activation, % at 3 µM | 0.32% of 320,000 active;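 active = activation above the mean of all tested compounds plus 3 SD, cutoff set per screening run, cut at about 20% in these data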;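 note: peak over basal fluorescence ratio from a 100 s FLIPR kinetic read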
OX1R antag-2 = blocks the human orexin 1 receptor | OX1R-expressing cells, FRET antagonist read-out | inhibition, % at 6.6 µM | 1.8% of 330,000 active; in the data active = inhibition mostly above about 38%, no sharp cut-off; inactive = mostly below about 40%;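 note: 0% = agonist challenge alone and 100% = reference antagonist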
The depositor's hits bear a star; + = active, no number. Compounds with a hit are over-represented: about 2.6% of the library has one in this group of screens.

SMILES | OX1R antag-1 | OXTR potentiator | CHO parental Ca | V1R ag counter | OXTR agonist | OX1R antag-2
O=C(NC(=S)NC1CCC(O)CC1)c1ccco1 (centres undefined) | -4 | -1 | -3 | 0 | 1 | 4
COc1ccc(-c2csc(NC(=O)c3c(OC)cccc3OC)n2)cc1 | 2 | 8 | -15 | 1 | 0 | 68*
Cc1cc(C)cc(N(CC(=O)NC2CCCC2)C(=O)CNC(=O)c2cccs2)c1 | -20 | -1 | -23 | 1 | 2 | 16
CCCCn1nnc(NC(=O)c2ccc(-c3cccc([N+](=O)[O-])c3)o2)n1 | -33 | -5 | -26 | -1 | -2 | 51
O=C1OC(Nc2ncccn2)c2ccccc21 (centres undefined) | -4 | -7 | -4 | 1 | 0 | 6
Cc1ccccc1CSc1nnc(-c2ccco2)n1Cc1ccco1 | 5 | -1 | -27 | -2 | -2 | 68*
CC(=O)Nc1ncc(Cc2cc(Cl)ccc2Cl)s1 | -22 | -3 | -7 | 2 | -1 | 70*
Cc1cc(C(N)=O)nn1-c1c(Cl)cc(Cl)cc1Cl | -11 | -4 | -11 | 15 | 0 | 0
O=C(NCC(=O)N1CCN(Cc2ccccc2)CC1)c1ccc(Cl)cc1 | -16 | 1 | -15 | 2 | -1 | 18
COc1ccc(S(=O)(=O)N2CCOCC2)cc1NC(=O)CSc1nnc2n1CCCCC2 | 5 | -3 | -4 | 1 | 4 | 3
CCC(=O)N(C1=C(NC(C)C)C(=O)c2ccccc2C1=O)C(C)C | 2 | -8 | -5 | 0 | 0 | 44
Cc1ccc(S(=O)(=O)Nc2ccc3c(c2)n(C)c(=O)n3C)c(C)c1 | 5 | -13 | -1 | 10 | 6 | 30
COc1ccc(NC(=O)c2sc(-c3ccccc3)nc2C)c(OC)c1 | -3 | 3 | -38 | 2 | 0 | 43*
CCCCCCCCCCCCCCCC[n+]1ccc(C(N)=O)cc1 | 78* | -20 | 98* | 0 | 1 | 21
C=CCc1cccc(/C=N/NC(=O)C(C)Nc2ccc(C)cc2)c1O (centres undefined) | -11 | -5 | -15 | 0 | -2 | 7
S=c1[nH]nc(-c2ccncc2)n1/N=C/C=C/c1ccccc1 | -18 | -5 | -20 | 0 | 0 | 21
COc1ccc(CNC(=O)Nc2cc(C)cc(C)c2)cc1 | -4 | -1 | -11 | 0 | -1 | 3
Cc1ccc(N=Nc2c(=O)[nH]n3c(=O)cc(C)[nH]c23)cc1 | 1 | -7 | 10 | -1 | 0 | 55*
CN(c1ccccc1)S(=O)(=O)c1ccc(Cl)c(C(=O)NCC(c2ccco2)N2CCCC2)c1 (centres undefined) | -19 | -6 | -21 | 0 | -2 | 9
CN1/C(=C\C(=O)COC(=O)c2ccc(O)c(O)c2)C(C)(C)c2ccccc21 | 40* | -9 | 50* | 8 | 5 | 12
CCOC(=O)CSc1nc(-c2ccccc2)nc2ccccc12 | -15 | -3 | -18 | -1 | -1 | 38*
Cc1ccccc1CSc1nnc(-c2cccs2)n1Cc1ccco1 | 8 | -3 | -37 | -1 | -2 | 69*
CCCCN(C(=O)CNC(=O)c1ccco1)C(C(=O)NC1CCCCC1)c1cccnc1 (centres undefined) | -19 | -9 | -13 | 0 | -1 | 0
O=C(CN1C(=O)CC(c2ccccc2)Sc2ccccc21)NCC1CCCO1 (centres undefined) | -9 | -10 | -4 | 1 | 1 | 6
COc1ccc(C(=O)Oc2ccc3oc(=O)sc3c2)cc1 | 27 | -2 | 57* | 0 | 0 | 0
SMILES | OX1R antag-1 | OXTR potentiator | CHO parental Ca | V1R ag counter | OXTR agonist | OX1R antag-2
O=S(=O)(NCc1ccc2c(c1)OCO2)c1ccc2oc3ccccc3c2c1 | -8 | -5 | -4 | 1 | 2 | 52*
CCOc1cccc(NC(=O)/C(C#N)=C\c2cn(CC(=O)O)c3ccccc23)c1 | 0 | -4 | -9 | 0 | -1 | 55*
O=[N+]([O-])c1cc(S(=O)(=O)NC2=NCCCCC2)ccc1NCC1CCCCC1 | -6 | -11 | -2 | 3 | 1 | 5
Cc1cccc(NCCC(=O)c2ccc([N+](=O)[O-])cc2)c1C | -17 | -2 | -10 | -1 | 0 | 42*
CCC1(c2ccc(F)cc2)NC(=O)N(CC(=O)Nc2ccccc2Cl)C1=O (centres undefined) | -10 | -15 | -6 | 22* | 23* | -7
Cc1[nH]n(-c2ccccc2)c(=O)c1/C=N/N1C(=O)c2cccc3cccc(c23)C1=O | 5 | -4 | -5 | 1 | 0 | 74*
O=C(NCCc1ccccn1)c1c(-c2ccsc2)sc2ccccc12 | -22 | 4 | -32 | 8 | -1 | 48*
Cc1ccc(CC(=O)Nc2nc3ccccc3s2)cc1 | -15 | -12 | -18 | 0 | 0 | 21
O=C(CN1C(=O)/C(=C2\SC(=S)N(C3CCS(=O)(=O)C3)C2=O)c2ccccc21)Nc1ccc(F)cc1 (centres undefined) | -4 | -13 | -17 | 1 | 0 | 7
CCOC(=O)c1cn(Cc2ccccc2)c(C(=O)OC(C)(C)C)c1O | -28 | -19 | -24 | 28* | 52* | 30
COc1ccc(CCNC(=O)c2cc(C3CC3)nc3c2cnn3C(C)C)cc1 | -38 | -2 | -31 | -1 | -2 | 0
COc1ccccc1NC(=O)CCN1C(=O)C2CC=CCC2C1=O (centres undefined) | 0 | -9 | 3 | 0 | 0 | 13
O=C(OCC(=O)N1CCCCCC1)c1ccc([N+](=O)[O-])cc1Cl | -26 | -7 | 2 | -1 | -2 | 46*
CN(C(=O)COc1ncnc2sccc12)C1CCCCC1 | -7 | -2 | -14 | 0 | 1 | 5
O=S(=O)(c1cccc2nsnc12)N1CCNCC1 | -13 | -2 | 3 | 1 | 0 | 55*
Cc1ccc(N=C2NC(=O)/C(=C\c3cccs3)S2)cc1C | -22 | -5 | -28 | 0 | 0 | 57*
Cc1cc(/C=C2\SC(=S)N(Cc3ccco3)C2=O)c(C)n1-c1ccccc1 | 7 | -7 | 2 | 2 | 2 | 17
COC(=O)c1cc2c(C)cc3ccc(C)cn3c-2c1C(=O)OC | -14 | -14 | -25 | 1 | 0 | 65
Cc1ccccc1C(=O)NNC(=O)Nc1ccccc1 | -7 | 0 | -2 | 0 | 1 | 12
COc1ccc(S(=O)(=O)N2CCOCC2)cc1NC(=O)CN1CCCc2ccccc21 | -34 | -6 | -8 | 1 | 2 | 8
COc1c(OC)c(O)c2c(=O)c(O)c(-c3ccccc3)oc2c1OC | 8 | -1 | -30 | 0 | -1 | 57*

Assay outcomes (PubChem)
